Most compounds without a hit are left out; they make up all but 2.1% or so of the library.
Autophagy mod: autophagy modulators in MEF cells, primary screen, imaging, high-content, MEF GFP-LC3 | MEF GFP-LC3 puncta imaging; test concentration mostly 10 µM | calls only at 10 µM (by protocol) | 0.98% of 190,000 active;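 active means percentage of spot-positive cells more than 3 SD above its plate mean, without a fluorescence outlier flag or 80% toxicity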;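 further: spot-positive cell cutoff set from DMSO-treated cells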
INS promoter inh: inhibitors of insulin promoter-driven GFP, primary screen, imaging, TRM-6 cells (human fetal islet line), eGFP reporter, cell count; reporter expression induced with tamoxifen; 0.9% of 130,000 active; inhibition, % at 2 µM;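 active means inhibition above the mean plus 3 SD, with well images judged a real hit on visual review, cut at about 60% in these data, passing the limit was not always enough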
PERK inhibitor: block of dimerizer-induced PERK translation repression, primary screen, PERK inhibitor project, CHO PERK-DD cells, SEAP luminescence, HTS. CHO PERK-DD fusion, SEAP luminescence translation reporter. inhibition, % at 5.6 µM. 0.17% of 220,000 active. AID 1416, 2008;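 active means inhibition above the mean inhibition of all tested compounds plus 3 SD, set separately per screening campaign, cut at about 2.9% in these data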;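 further: PERK kinase domain activated by AP20187 dimerizer at 100 nM; 0% = DMSO with dimerizer and 100% = rapamycin at 8.4 µM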
Dynein cargo inh: inhibitors of GR-EGFP nuclear translocation, primary screen, dynein cargo transport inhibitor project, imaging, high-content, 3617.4 mouse cells. test concentration mostly 20 µM; stimulated with dexamethasone, 1 µM; hits give low values. z-score, hits read low. 0.47% of 220,000 active;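 active means plate z-score of nuclear minus cytoplasmic receptor signal below a set negative limit, without overly bright fluorescence or cell loss, cut at about -3.5 in these data, passing the limit was not always enough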;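 further: z-score of nuclear minus cytoplasmic ring GR-EGFP intensity difference per well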
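Buffer or medium: tet-free, stripped-serum medium; reagent: dexamethasone at 1.0 µM final, 30 min; incubation: 48 h induction, 1 h compound, 30 min dex at 37 °C; measured by: formaldehyde fixation, Hoechst nuclear stain, 10x automated fluorescence imaging; read-out: nuclear-to-cytoplasmic GR-EGFP distribution per well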
Insulin prom up: insulin promoter activators in MIN6 cells, imaging, high-content screening, mouse beta cells; MIN6 insulin promoter-GFP reporter; hits give high values; z-score at 5 µM; 0.3% of 190,000 active;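 active means z-score above 3 at 5 µM with at least 500 cells counted in the well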
Dynein confirm: dynein cargo transport inhibitors, GR-EGFP translocation, confirmation, imaging, high-content imaging, GR-EGFP cells; 3617.4 GR-EGFP nuclear translocation imaging, dexamethasone-induced; calls only at 20 µM; 69% of 1,000 active; shares compounds with Dynein cargo inh; AID 463116, 2010;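 active means inhibition of receptor movement into the nucleus at or above a set limit in both runs, with normal cell brightness and cell count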;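 further: dexamethasone at 1 µM final in well for 30 min; nuclear minus cytoplasmic GR-EGFP mean intensity difference in channel 2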
* hit, by the source's call.

How did Cc1ccc2nc(/N=C(\N)NC(=O)N3c4ccccc4Sc4ccccc43)nc(C)c2c1 do in these assays?
Autophagy mod: inactive; INS promoter inh: 8; PERK inhibitor: 1; Dynein cargo inh: -0.66; Insulin prom up: -1.2

Results for O=Nc1c(O)n(Cc2cccc(C(F)(F)F)c2)c2ccccc12 ?
Autophagy mod: inactive; INS promoter inh: -35; PERK inhibitor: 1; Dynein cargo inh: -0.8; Insulin prom up: 0.21

How did CC(C)COc1cc(=O)[nH]c(SCC(C)C)n1 do in these assays?
Autophagy mod: inactive; INS promoter inh: 40; PERK inhibitor: 1; Dynein cargo inh: -4.2*; Insulin prom up: -0.93; Dynein confirm: inactive

What do the screens show for `O=C(NCc1ccccc1)c1onc(CSc2ccccc2)c1C(=O)NCC1CC1`?
Dynein cargo inh: 0.47; Insulin prom up: -2.1

Results for CC(C)(C)C(=O)/C=c1\s/c(=C\c2ccc(-c3ccc([N+](=O)[O-])cc3)o2)c(=O)n1CC(=O)NC(N)=O ?
PERK inhibitor: 1; Dynein cargo inh: -8*; Dynein confirm: active

Results for CCOCCCNC1=C(Cl)C(=O)c2ccccc2C1=O ?
PERK inhibitor: 0; Dynein cargo inh: -5.3*; Insulin prom up: 0.58; Dynein confirm: active

Results for Cc1ccc(C(C)C)c(OCC(=O)NNC(=O)C(C(C)C)N2C(=O)c3ccccc3C2=O)c1 (stereo not given) ?
Autophagy mod: inactive; INS promoter inh: -48; PERK inhibitor: 0; Dynein cargo inh: 0.17

How did COC(=O)c1cc(=O)n(CCc2ccc(OC)c(OC)c2)c(=Nc2ccc(F)c(Cl)c2)s1 do in these assays?
Autophagy mod: inactive; PERK inhibitor: 0; Dynein cargo inh: -4*; Insulin prom up: -0.49; Dynein confirm: active

What do the screens show for `CC(=O)Nc1ccc(NC(=O)/C=C/c2cccc(C(F)(F)F)c2)cc1`?
Autophagy mod: inactive; INS promoter inh: -7; PERK inhibitor: 1; Dynein cargo inh: -0.36; Insulin prom up: -0.21

Results for O=C(CCl)N(c1ccccc1)c1ccccc1 ?
Autophagy mod: inactive; PERK inhibitor: 0; Dynein cargo inh: -4.5*; Insulin prom up: -0.55; Dynein confirm: active

Results for C=CCN(CC=C)C(=O)c1ccc(OC2CCN(Cc3ccccn3)CC2)cc1 ?
Autophagy mod: inactive; PERK inhibitor: 0; Dynein cargo inh: 1.1; Insulin prom up: 0.31

What do the screens show for `CC(C)(C)c1ccc(C(=O)Nc2ccc(Cl)cc2)cc1`?
Autophagy mod: inactive; PERK inhibitor: 0; Dynein cargo inh: 2.1

Results for Cc1cc(Cl)n2c(nc3cc(F)c(F)cc32)c1C#N ?
Autophagy mod: inactive; INS promoter inh: -118; PERK inhibitor: 1; Dynein cargo inh: -4.3*; Insulin prom up: 0.88; Dynein confirm: active

How did O=C(CCl)Nc1cc(-c2ccccc2)nn1-c1ccccc1 do in these assays?
Autophagy mod: active; INS promoter inh: 87*; PERK inhibitor: 0; Dynein cargo inh: -4.8*; Dynein confirm: active

How did CS(=O)(=O)CCC(C(=O)OCc1ccc(Cl)cc1)N1C(=O)c2ccccc2C1=O (stereo not given) do in these assays?
Autophagy mod: inactive; INS promoter inh: -56; PERK inhibitor: 0; Dynein cargo inh: 0.79; Insulin prom up: -0.21

How did CCCCCCNC(=O)C(C#N)c1nc2ccccc2nc1N1CCOCC1 (stereo not given) do in these assays?
Autophagy mod: inactive; PERK inhibitor: -1; Dynein cargo inh: 0.96; Insulin prom up: 0.28

How did NS(=O)(=O)c1ccc(N/N=C/c2cn(-c3ccccc3)nc2-c2ccccc2)c([N+](=O)[O-])c1 do in these assays?
Autophagy mod: inactive; INS promoter inh: 50; PERK inhibitor: 1; Dynein cargo inh: -0.46; Insulin prom up: -6.5

High-throughput results (PubChem)
